Experimental data published in ChEMBL document CHEMBL4321877, “Development of Novel N-hydroxypyridone Derivatives as Potential Anti-Ischemic Stroke Agents” (J Med Chem, 2020).
≈ marks a conversion by molar mass, not a printed value. Calls of active or inactive are those of the source. No cut-off for these calls is given here.

Experiments:
SH-SY5Y [1] = assay: Neuroprotective activity against oxygen-glucose deprivation-induced toxicity in human SH-SY5Y cells assessed as cell viability at 1 uM preincubated for 2 hrs followed by OGD-challenge and measured after 24 hrs by MTT assay (reference value: 54.92 +/- 2.12%); type: functional; conditions: read-out: Activity
SH-SY5Y [2] = assay: Neuroprotective activity against oxygen-glucose deprivation-induced toxicity in human SH-SY5Y cells assessed as cell viability at 10 uM preincubated for 2 hrs followed by OGD-challenge and measured after 24 hrs by MTT assay (reference value: 54.92 +/- 2.12%); type: functional; conditions: read-out: Activity
[3] = Permeability of the compound incubated for 10 hrs by PAMPA; type: ADME; conditions: read-out: permeability
SH-SY5Y [4] = assay: Neuroprotective activity against oxygen-glucose deprivation-induced toxicity in human SH-SY5Y cells assessed as cell viability at 2 uM preincubated for 2 hrs followed by OGD-challenge and measured after 24 hrs by MTT assay (reference value: 54.92 +/- 2.12%); type: functional; conditions: read-out: Activity
[5] = Antioxidant activity assessed as trolox equivalent of AAPH radical scavenging activity measured every min for 180 mins by ORAC-FL assay; type: functional
[6] = Metal chelating activity of the compound assessed as formation of ferric-compound complex by measuring change in color at 60 uM after 15 mins using FeSO4 solution by UV-vis spectrophotometric method
[7] = Metal chelating activity of the compound assessed as formation of ferric-compound complex by measuring change in color at 60 uM after 15 mins using ammonium iron citrate solution by UV-vis spectrophotometric method
[8] = Metal chelating activity of the compound assessed as formation of ferric-compound complex at 60 uM after 15 mins using ammonium iron citrate solution by UV-vis spectrophotometric method
[9] = Metal chelating activity of the compound assessed as formation of ferric-compound complex at 60 uM after 15 mins using FeSO4 solution by UV-vis spectrophotometric method
[10] = Metal chelating activity of the compound assessed as formation of ferric-compound complex at 60 uM after 15 mins using ammonium iron citrate solution by UV-vis spectrophotometric method
[11] = Solubility of the compound in […] incubated for 24 hrs by HPLC analysis; type: physicochemical
SH-SY5Y [12] = assay: Neuroprotective activity against oxygen-glucose deprivation-induced toxicity in human SH-SY5Y cells assessed as cell viability at 4 uM preincubated for 2 hrs followed by OGD-challenge and measured after 24 hrs by MTT assay (reference value: 54.92 +/- 2.12%); type: functional; conditions: read-out: Activity
[13] = Metal chelating activity of the compound assessed as formation of ferrous-compound complex at 60 uM after 15 mins using ammonium iron(II) sulfate solution by UV-vis spectrophotometric method
[14] = Metal chelating activity of the compound assessed as formation of ferric-compound complex at 60 uM after 15 mins using FeCl3 solution by UV-vis spectrophotometric method
SH-SY5Y [15] = assay: Cytotoxicity against human SH-SY5Y cells assessed as reduction in cell viability at 10 uM measured after 24 hrs by MTT assay; type: cell-based
Summary of the method: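 SH-SY5Y cells (1:1 MEM/F12, 10% FBS) seeded 3 × 10^4 cells/well, grown 24 h, then exposed without insult for 24 h to 1.56–100 µM or to 1 and 10 µM (DMSO stock diluted in medium). MTT read at 490 nm; viability as % of untreated control.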

Rattus norvegicus = assay: Neuroprotective activity in Sprague-Dawley rat model of middle cerebral artery occlusion-induced ischemia-reperfusion injury assessed as reduction in disease severity score at 3 mg/kg, iv measured 24 hrs post-reperfusion; type: functional, organism-based
Summary of the method: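 Male Sprague-Dawley rats anesthetized with chloral hydrate (400 mg/kg i.p.); left MCA occluded by intraluminal nylon suture for 2 h, then withdrawn. Compound in 0.9% saline given by tail vein immediately after reperfusion; body temperature held at 37.0 ± 0.5 °C. mNSS scored 24 h later; n = 15–18, mean ± SEM.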

HT-22 = assay: Neuroprotective activity against glutamate-induced cell death in mouse HT22 cells assessed as increase in cell viability up to 4 uM preincubated for 2 hrs followed by glutamate-challenge and measured after 24 hrs by MTT assay; type: functional, cell-based
Summary of the method: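 HT22 mouse hippocampal cells (DMEM, 10% FBS) seeded 5×10^4 cells/ml and grown 12 h. Compound added for 2 h, then 10 mM L-glutamic acid hydrochloride for 24 h. Viability by MTT at 490 nm as % of control; mean ± SD, n = 3.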

SH-SY5Y [16] = assay: Neuroprotective activity against oxygen-glucose deprivation-induced toxicity in human SH-SY5Y cells assessed as increase in cell viability preincubated for 2 hrs followed by OGD-challenge and measured after 24 hrs by MTT assay; type: functional, cell-based
SH-SY5Y [17] = assay: Neuroprotective activity against oxygen-glucose deprivation-induced toxicity in human SH-SY5Y cells assessed as cell viability at 10 uM preincubated for 2 hrs followed by OGD-challenge and measured after 24 hrs by MTT assay (reference value: 49.91%); type: functional; conditions: read-out: Activity
SH-SY5Y [18] = assay: Neuroprotective activity against oxygen-glucose deprivation-induced toxicity in human SH-SY5Y cells assessed as cell viability at 1 uM preincubated for 2 hrs followed by OGD-challenge and measured after 24 hrs by MTT assay (reference value: 49.91%); type: functional; conditions: read-out: Activity
SH-SY5Y [19] = assay: Neuroprotective activity against oxygen-glucose deprivation-induced toxicity in human SH-SY5Y cells assessed as cell viability at 1 uM preincubated for 2 hrs followed by OGD-challenge and measured after 24 hrs by MTT assay (reference value: 54.23 +/- 4.48%); type: functional; conditions: read-out: Activity
SH-SY5Y [20] = assay: Neuroprotective activity against oxygen-glucose deprivation-induced toxicity in human SH-SY5Y cells assessed as cell viability at 4 uM added immediately before OGD-challenge and measured after 24 hrs by MTT assay (reference value: 54.23 +/- 4.48%)

Row | Compound | viability at 1 µM (SH-SY5Y [1]) [%] | viability at 10 µM (SH-SY5Y [2]) [%] | also measured
1 | Cc1cc(C2CCCCC2)n(O)c(=O)c1Br | 62.9 | 59.9 | 
2 | Cc1cc(C2CCCCC2)n(O)c(=O)c1C=O | 54.8 | 56.5 | 
3 | Cc1cc(C2CCCCC2)n(O)c(=O)c1I | 76.3 | 55.1 | Papp at 10 h [3]: 7.65 ×10⁻⁶ cm/s; viability at 2 µM (SH-SY5Y [4]): > 80%; Activity (umolequiv/umol) [5]: 0.2
4 | CCCNCc1c(C)cc(C2CCCCC2)n(O)c1=O | 61 | 68 | 
5 | O=c1c2ccccc2cc(C2CCCCC2)n1O | 78.5 | 61.6 | Papp at 10 h [3]: 4.43 ×10⁻⁶ cm/s; Activity [5]: inactive
6 | Cc1cc(C2CCCC2)n(O)c(=O)c1 | 52.4 | 70.7 | 
7 | Cc1cc([C@H]2C[C@H]3CC[C@@H]2C3)n(O)c(=O)c1 | 70.6 | 64.5 | Activity [6]: Active; Activity [7]: Active; Activity [8]: Active; Activity [9]: Active; Papp at 10 h [3]: 7.5 ×10⁻⁶ cm/s; Activity [10]: Active; viability at 2 µM (SH-SY5Y [4]): > 80%; solubility at 24 h [11]: 1220 µg/mL (≈ 5.56 mM); viability at 4 µM (SH-SY5Y [12]): > 80%; Activity (umolequiv/umol) [5]: 1.13; Activity [13]: Active; Activity [14]: Active; Activity (SH-SY5Y [15]): Toxic
8 | Cc1cc(C2CCCCC2)n(OCC(=O)O)c(=O)c1 | 56 | 55.9 | 
9 | Cc1cc(C2CCCCC2)n(O)c(=O)c1 |  |  | Activity [6]: Active; Activity [7]: Active; Activity [8]: Active; Activity [9]: Active; Activity [10]: Active; Activity (umolequiv/umol) [5]: 0.52; Activity [13]: Active; Activity [14]: Active; Activity (Rattus norvegicus): Active; Activity (HT-22): Active
10 | Cc1cc(C2CCCCC2)n(O)c(=O)c1CNC1CCCC1 | 67 | 61.9 | Papp at 10 h [3]: 3.89 ×10⁻⁶ cm/s; Activity [5]: inactive; Activity (SH-SY5Y [15]): Toxic
11 | CCCCCCCc1cc(C)cc(=O)n1O | 71.7 | 58.5 | Activity (SH-SY5Y [16]): inactive
12 | CCOn1c(C2CCCCC2)cc(C)cc1=O |  |  | Activity [8]: inactive; Activity [9]: inactive; viability at 10 µM (SH-SY5Y [17]): 43.9%; viability at 1 µM (SH-SY5Y [18]): 46.3%
13 | Cc1cc(C2CCCCC2)n(O)c(=O)c1 [CICLOPIROX] | 70.1 | 69.8 | Papp at 10 h [3]: 8.17 ×10⁻⁶ cm/s; solubility at 24 h [11]: 1430 µg/mL (≈ 6.9 mM); Activity (SH-SY5Y [15]): Toxic
14 | CNCc1c(C)cc(C2CCCCC2)n(O)c1=O | 60.9 | 67.5 | 
15 | Cc1cc(Cc2ccccc2)n(O)c(=O)c1 | 46.5 | 76.8 | 
16 | Cc1cc(C2CCCCCC2)n(O)c(=O)c1 | 71 | 38.4 | Papp at 10 h [3]: 4.42 ×10⁻⁶ cm/s; viability at 2 µM (SH-SY5Y [4]): > 80%; Activity [5]: inactive; Activity (SH-SY5Y [15]): Toxic

Row | Compound | viability at 1 µM (SH-SY5Y [1]) [%] | viability at 10 µM (SH-SY5Y [2]) [%] | also measured
17 | Cc1cc(C2CCCCC2)n(O)c(=O)c1Cl | 63.4 | 57.1 | 
18 | Cc1cc(C)n(O)c(=O)c1 [METIPIROX] | 55.8 | 18.3 | 
19 | Cc1cc(C2CCC2)n(O)c(=O)c1 | 46 | 71.2 | 
20 | Cc1cc(C2CCCCC2)n(O)c(=O)c1CNC(C)C | 61 | 65.2 | 
21 | Cc1cc(C2CC2)n(O)c(=O)c1 | 58.8 | 62.8 | 
22 | CCCCCCCNCc1c(C)cc(C2CCCCC2)n(O)c1=O |  |  | viability at 1 µM (SH-SY5Y [19]): 60%; viability at 4 µM (SH-SY5Y [20]): 87.2%
23 | CCCCCCCCCc1cc(C)cc(=O)n1O | 53 | 42.5 | 
24 | CCCCCc1cc(C)cc(=O)n1O | 63.5 | 62 | 
25 | Cc1cc(C2CCCCC2)n(O)c(=O)c1CNc1ccccc1 | 56.8 | 75.5 | 
26 | CCc1cc(C2CCCCC2)n(O)c(=O)c1 | 69.8 | 67.3 | Papp at 10 h [3]: 4.53 ×10⁻⁶ cm/s; Activity [5]: inactive
27 | C#CCNCc1c(C)cc(C2CCCCC2)n(O)c1=O | 63.6 | 61.6 | 
28 | Cc1cc(CC(C)C)n(O)c(=O)c1 | 47.7 | 73.3 | 
29 | O=c1cccc(C2CCCCC2)n1O | 51.8 | 76.6 | 
30 | Cc1cc(=O)n(O)c(C2CCCCC2)c1Br | 81 | 63.2 | Papp at 10 h [3]: 3.97 ×10⁻⁶ cm/s; Activity [5]: inactive
31 | CCCc1cc(C)cc(=O)n1O | 47 | 64 | 
32 | COC(=O)COn1c(C2CCCCC2)cc(C)cc1=O | 49.9 | 56.4 | 
